The values that follow come from ChEMBL document CHEMBL2169817, “Development of novel bisphosphonate prodrugs of doxorubicin for targeting bone metastases that are cleaved pH dependently or by cathepsin B: synthesis, cleavage properties, and binding properties to hydroxyapatite as well as bone matrix” (J Med Chem, 2012).

The source made the active and inactive calls. No cut-off for these calls is given here.

The nature of data set [1]: Prodrug conversion assessed as doxorubicin formation by HPLC analysis at pH 5 in presence of cathepsin B. Format: physicochemical. Put shortly: (§1)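 Prodrug stock (1.5 mM) mixed with human liver cathepsin B (0.4 mg/mL, 23.8 U/mg) in 50 mM sodium acetate, 100 mM NaCl, 4 mM EDTA, 8 mM L-cysteine at pH 5.0 or 6.0. Incubated at 37 °C. Aliquots taken at 5–120 min and analysed by gradient C18 RP-HPLC. Control at pH 5.0 omitted the enzyme.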

Data set [2] can be described thus: Binding affinity to bovine bone matrix at pH 6 at 300 uM after 4 hrs by spectrophotometric analysis. Format: ADME, Bos taurus. The settings on record: cattle, pH 6, 4 h. Put shortly:
(§2)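 Cortical bovine backbone bone cut into 6×4×1 mm pieces, washed with water and absolute ethanol, dried. About 50 mg bone stirred at 37 °C with 300 μM prodrug in 4 mM Na₂HPO₄, 150 mM NaCl, pH 6.0 or 7.4. Control without bone. Centrifuged, supernatant A495 read. % bound = (conc without bone − conc with bone)/conc without bone × 100.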

The species entered for data set [3] is Bos taurus. Kind of data set: Binding affinity to bovine bone matrix at pH 7.4 at 300 uM after 4 hrs by spectrophotometric analysis. Put shortly:
as §2

Data set [4] is described as follows: Toxicity in iv dosed Balb/c nude mouse administered as doxorubicin equivalents once a week for 3 weeks. The data set is classed as organism-based. The settings on record: in vivo. The essentials: (§3)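 Female Balb/C nude mice, five weeks old, about 20 g, three per group. Prodrug dissolved at 3.4 mM in sterile 10 mM sodium phosphate/sodium chloride buffer, pH 7.4. Given i.v. once weekly for three weeks at 8, 16 or 24 mg/kg doxorubicin equivalents. Behaviour and welfare checked daily, body weight every two days, observation over four weeks.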

Data set [5] deals with Mus musculus. Nature of the data set: Toxicity in Balb/c nude mouse assessed as mortality at 24 mg/kg, iv of doxorubicin equivalents measured on day 7. Format: organism-based. Also noted: dose 24 mg/kg, route intravenous. The settings on record: in vivo. The essentials:
as §3

Data set [6] relates to Mus musculus. Nature of the data set: Toxicity in Balb/c nude mouse assessed as mortality at 16 mg/kg, iv of doxorubicin equivalents measured on day 7. The data set is classed as organism-based. Also noted: dose 16 mg/kg, route intravenous. The settings on record: in vivo. The essentials: as §3
Data set [7] deals with Mus musculus. Kind of data set: Toxicity in Balb/c nude mouse assessed as adverse effects at 8 mg/kg, iv of doxorubicin equivalents administered once a week on days 0, 7 and 14 measured after 1 week. Format: organism-based. Also noted: dose 8 mg/kg, route intravenous. The settings on record: in vivo, 168 h. Put shortly:
as §3

Data set [8] concerns Mus musculus. Kind of data set: Toxicity in Balb/c nude mouse assessed as weight loss at 8 mg/kg, iv of doxorubicin equivalents administered once a week on days 0, 7 and 14 measured after 1 week. The data set is classed as organism-based. Also noted: dose 8 mg/kg, route intravenous. The settings on record: in vivo, 168 h. The essentials: as §3
Data set [9] has as its system Hydroxyapatite. Nature of the data set: Binding affinity to bone mineral hydroxyapatite at pH 6 at 300 uM up to 24 hrs by photometric analysis. Put shortly: (§4)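 Compound diluted to 300 μM (checked by absorbance at 495 nm, ε 10650 M⁻¹ cm⁻¹) in 4 mM sodium phosphate, 150 mM NaCl at pH 6.0 or 7.4. Hydroxyapatite (30 equiv) added, stirred at 37 °C. Parallel solution without HA as control. Centrifuged at 0–6 h and 20 h; supernatant A495 read. Mean of three measurements. % bound = (conc without HA − conc with HA)/conc without HA × 100.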

The test system of data set [10] is Hydroxyapatite. Kind of data set: Binding affinity to bone mineral hydroxyapatite at pH 7.4 at 300 uM after 24 hrs by photometric analysis.
The test system of data set [11] is Hydroxyapatite. Nature of the data set: Binding affinity to bone mineral hydroxyapatite at pH 6 at 300 uM after 1 hr by photometric analysis. The essentials:
as §4

In data set [12] the test system is Hydroxyapatite. Nature of the data set: Binding affinity to bone mineral hydroxyapatite at pH 7.4 at 300 uM after 5 hrs by photometric analysis. Put shortly: as §4
The subject of data set [13] is Hydroxyapatite. Nature of the data set: Binding affinity to bone mineral hydroxyapatite at pH 7.4 at 300 uM after 1 hr by photometric analysis. Put shortly: as §4
The subject of data set [14] is Plasma. Kind of data set: Stability in human plasma assessed as anthracycline derivative formation over 6 hrs by HPLC analysis. The data set is classed as ADME, cell-free. The essentials:
(§5)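 Prodrug stock (3 mM in 10 mM sodium phosphate, 0.15 M NaCl, pH 7.4) added to EDTA-anticoagulated plasma from healthy volunteers, final 600 μM. Incubated at 37 °C for 0, 0.5, 1, 3 and 6 h. Samples centrifuged; supernatant analysed by C18 RP-HPLC with detection at 495 nm.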

Data set [15] deals with Plasma. Kind of data set: Stability in human plasma assessed as doxorubicin formation over 6 hrs by HPLC analysis. The data set is classed as ADME, cell-free. Put shortly: as §5
The nature of data set [16]: Prodrug conversion assessed as doxorubicin formation after 40 mins by HPLC analysis at pH 6 in presence of cathepsin B. Format: physicochemical. The settings on record: pH 6, 40 min. Put shortly:
as §1

The nature of data set [17]: […] by HPLC analysis at pH 5 in absence of cathepsin B. The settings on record: buffer. Format: physicochemical.
Data set [18] can be described thus: Prodrug conversion assessed as doxorubicin formation after 120 mins by HPLC analysis at pH 5 in presence of cathepsin B. Format: physicochemical. The settings on record: pH 5, 2 h. The essentials:
as §1

Data set [19] in a line: Half life of the compound by HPLC analysis at pH 5 in presence of cathepsin B. The data set is classed as physicochemical. The essentials:
as §1

The subject of data set [20] is Hydroxyapatite. Nature of the data set: Binding affinity to bone mineral hydroxyapatite at pH 7.4 at 300 uM by photometric analysis. Put shortly: (§6)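 Test compound at 300 μM in 4 mM sodium phosphate with 150 mM NaCl, at pH 6.0 or pH 7.4, concentration checked by absorbance at 495 nm. Hydroxyapatite powder (30 equiv) added, stirred, incubated at 37 °C, with a matching sample without hydroxyapatite as control. Centrifuged at 0–6 h and 20 h. Supernatant A495 read (ε 10650 M⁻¹ cm⁻¹). % bound = (no-HA − HA conc)/no-HA conc × 100. Mean of three measurements.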

For data set [21], the system named is Hydroxyapatite. Nature of the data set: Binding affinity to bone mineral hydroxyapatite at pH 6 at 300 uM by photometric analysis. Put shortly:
as §6

Data set [22] relates to Mus musculus. Nature of the data set: Toxicity in Balb/c nude mouse assessed as change in body weight at 24 mg/kg, iv of doxorubicin equivalents administered once a week on days 7, 14 and 21. The data set is classed as organism-based. Also noted: dose 24 mg/kg, route intravenous. The settings on record: in vivo. Put shortly: as §3
In data set [23] the test system is Mus musculus. Kind of data set: Toxicity in Balb/c nude mouse assessed as mortality at 24 mg/kg, iv of doxorubicin equivalents administered once a week on days 7, 14 and 21 measured 13 days post-last dose. Format: organism-based. Also noted: dose 24 mg/kg, route intravenous. The settings on record: in vivo, 312 h. The essentials:
as §3

The subject of data set [24] is Mus musculus. Nature of the data set: Toxicity in Balb/c nude mouse assessed as anemia at 24 mg/kg, iv of doxorubicin equivalents administered once a week on days 7, 14 and 21 measured 13 days post-last dose. The data set is classed as organism-based. Also noted: dose 24 mg/kg, route intravenous. The settings on record: in vivo, 312 h. Put shortly: as §3
Data set [25] deals with Mus musculus. Nature of the data set: Toxicity in Balb/c nude mouse assessed as adverse effects at 24 mg/kg, iv of doxorubicin equivalents administered once a week on days 7, 14 and 21. The data set is classed as organism-based. Also noted: dose 24 mg/kg, route intravenous. The settings on record: in vivo. Put shortly: as §3
The subject of data set [26] is Mus musculus. Nature of the data set: Toxicity in Balb/c nude mouse assessed as adverse effects at 16 mg/kg, iv of doxorubicin equivalents administered once a week on days 7, 14 and 21. Format: organism-based. Also noted: dose 16 mg/kg, route intravenous. The settings on record: in vivo. Put shortly: as §3
The nature of data set [27]: Prodrug conversion assessed as doxorubicin formation at pH 5.5 at 600 uM by HPLC analysis. The data set is classed as physicochemical. The settings on record: pH 5.5, 600 µM; TDE = time-dependent effect. Put shortly:
(§7)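 Prodrug at a final 2.4 mM in 4 mM sodium phosphate, 150 mM NaCl (pH 7.4), brought to pH 5.5 with 50 mM sodium acetate (pH 4.5). Held at room temperature; samples diluted to 600 μM and analysed by isocratic C18 HPLC (30% CH₃CN/10 mM phosphate pH 7.8) at 5–300 min.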

Data set [28] in a line: Half life of the compound at pH 5.5 at 600 uM by HPLC analysis. Format: physicochemical. The essentials:
as §7

On to `COc1cccc2c1C(=O)c1c(O)c3c(c(O)c1C2=O)C[C@@](O)(C(=O)CO)C[C@@H]3O[C@H]1C[C@H](NC(=O)OCc2ccc(NC(=O)[C@H](CCCCN)NC(=O)[C@H](Cc3ccccc3)NC(=O)CCCCCN3C(=O)CC(SCCCSCC(P(=O)([O-])[O-])P(=O)([O-])[O-])C3=O)cc2)[C@H](O)[C@H](C)O1.O=C(O)C(F)(F)F.[Na+].[Na+].[Na+].[Na+]` (some centres not stated), for which the Drug metabolism result in data set [1] is reported as “Active”.

For `COc1cccc2c1C(=O)c1c(O)c3c(c(O)c1C2=O)C[C@@](O)(C(=O)CO)C[C@@H]3O[C@H]1C[C@H](NC(=O)OCc2ccc(NC(=O)[C@H](C)NC(=O)[C@@H](NC(=O)CCCCCN3C(=O)CC(SCCCSCC(P(=O)(O)O)P(=O)(O)O)C3=O)C(C)C)cc2)[C@H](O)[C@H](C)O1.N.N.N.N` (some centres not stated), the Activity was 80% in data set [2]; 50% in data set [3]; “Toxic” in data set [5]; “Toxic” in data set [6]; “Non-toxic” in [7]; “Non-toxic” in data set [8]. Moreover, the Activity in data set [9] was found to be 90%; in data set [10] it was 100%; in data set [11], 65%; in data set [12], 90%; in data set [13], 50%. For the same compound, the MTD at 504 h in data set [4] was determined as 8 mg/kg. For the same compound, the Stability entry in data set [14], in [15] and in [17] was “Stable” each time. Besides, the Drug metabolism entry in data set [16], in [18] and in [1] was “Active” in each case. Also, the half-life (as a rule, how long it takes for the measured level to halve) in data set [19] came to 0.75 h.

With `COc1cccc2c1C(=O)c1c(O)c3c(c(O)c1C2=O)C[C@@](O)(C(=O)CO)C[C@@H]3O[C@H]1C[C@H](N)[C@H](O)[C@H](C)O1` [DOXORUBICIN], the Activity result in data set [2] is “Not Active”. In addition, the result in [3], in [20] and in data set [21] was inactive. In data set [4], the MTD at 504 h was 8 mg/kg.

In the case of `COc1cccc2c1C(=O)c1c(O)c3c(c(O)c1C2=O)C[C@@](O)(/C(CO)=N/NC(=O)CCCCCN1C(=O)CC(SCCCSCC(P(=O)(O)O)P(=O)(O)O)C1=O)C[C@@H]3O[C@H]1C[C@H](N)[C@H](O)[C@H](C)O1.Cl.N.N.N.N` (some centres not stated), the Activity was 80% in data set [2]; 50% in [3]; “Non-toxic” in [22]; “Toxic” in data set [23]; “Toxic” in data set [24]; “Non-toxic” in data set [25]. Also, the Activity entry is “Non-toxic” in data set [26]; “Non-toxic” in [7]; “Non-toxic” in [8]; 65% in data set [11]; 80% in data set [12]; 50% in [13]. In data set [4], the MTD at 504 h is 24 mg/kg. Moreover, the Drug metabolism entry in data set [14] is given as “Active”; in data set [15] it was “Active”; in data set [27], “tde”. The half-life at 600 µM in data set [28] was 2.5 h.
